Assay [1] can be described thus: Cytotoxicity against human leukemia cells. Conditions: for EC50: Homo sapiens, Leukemia cell, read-out: ED50 (the source's name). Type of assay: functional, Leukemia cell. The method, boiled down: (§1)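 Tested in vitro by the National Cancer Institute screen. Values are averages over each cell-line subpanel. Potency is reported two ways: C50, the half-maximal effective dose in μmol/L, and ED50, the dose that inhibits net cell growth to 50% of control growth in μg/mL.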

Assay [2] is described as follows: Cytotoxicity against human lung cancer cells. Type of assay: functional, Cancer cell lines. Conditions: for EC50: Homo sapiens, Cancer cell lines, read-out: ED50 (the source's name). The procedure, abridged:
as §1

Assay [3] in a line: Cytotoxicity against human colon cancer cells. In kind it is functional, Cancer cell lines. Conditions: for EC50: Homo sapiens, Cancer cell lines, read-out: ED50 (the source's name). The method, boiled down:
as §1

Assay [4] can be described thus: Cytotoxicity against human central nervous system cancer cells. In kind it is functional, Cancer cell lines. The note with it: for EC50: Homo sapiens, Cancer cell lines, read-out: ED50 (the source's name). The method, boiled down:
as §1

Assay [5] in a line: Cytotoxicity against human melanoma cells. In kind it is functional, Melanoma cell. Conditions: for EC50: Homo sapiens, Melanoma cell, read-out: ED50 (the source's name). The procedure, abridged:
as §1

A short description of assay [6]: Cytotoxicity against human ovarian cancer cells. Conditions: for EC50: Homo sapiens, Cancer cell lines, read-out: ED50 (the source's name). Type of assay: functional, Cancer cell lines. The method, boiled down: as §1
A short description of assay [7]: Cytotoxicity against human renal cancer cells. The note with it: for EC50: Homo sapiens, Cancer cell lines, read-out: ED50 (the source's name). Type of assay: functional, Cancer cell lines. The method, boiled down: as §1
A short description of assay [8]: Cytotoxicity against human prostate cancer cells. Type of assay: functional, Cancer cell lines. Conditions: for EC50: Homo sapiens, Cancer cell lines, read-out: ED50 (the source's name). The method, boiled down: as §1
The nature of assay [9]: Cytotoxicity against human breast cancer cells. In kind it is functional, Cancer cell lines. The note with it: for EC50: Homo sapiens, Cancer cell lines, read-out: ED50 (the source's name). The method, boiled down:
as §1

Values after ≈ are worked out from the molar mass of the structure shown.

With `C=C1C(=O)O[C@H]2[C@H]1CC(=O)/C(C)=C/CC[C@@]1(C)O[C@@H]21`, the C50 in assay [1] was determined as 0.08 µmol/L; in assay [2], 1.8 µmol/L; in assay [3] it was 0.32 µmol/L; in assay [4], 2.9 µmol/L; in assay [5], 0.57 µmol/L; in assay [6], 1.4 µmol/L. Also, the C50 in assay [7] was found to be 0.41 µmol/L; in assay [8], 2.2 µmol/L; in [9] it was 0.6 µmol/L. The EC50 in assay [1] came to 0.02 µg/mL (≈ 0.0762 µM); in assay [2], 0.47 µg/mL (≈ 1.79 µM); in [3], 0.08 µg/mL (≈ 0.305 µM); in [4], 0.76 µg/mL (≈ 2.9 µM); in assay [5], 0.15 µg/mL (≈ 0.572 µM); in assay [6], 0.37 µg/mL (≈ 1.41 µM). Also, the EC50 in assay [7] is 0.11 µg/mL (≈ 0.419 µM); in assay [8], 0.57 µg/mL (≈ 2.17 µM); in assay [9], 0.16 µg/mL (≈ 0.61 µM).
For the compound `C=C1C(=O)O[C@H]2[C@H]1CC(=O)/C(C)=C\CC[C@@]1(C)O[C@@H]21`, the C50 in [1] came to 1.94 µmol/L; in assay [2] it was 13.4 µmol/L; in assay [3], 7.3 µmol/L; in [4] it was 17.1 µmol/L; in assay [5] it was 10.6 µmol/L; in assay [6], 11.9 µmol/L. Moreover, the C50 was determined as 8.05 µmol/L in assay [7], 14.4 µmol/L in assay [8] and 9.81 µmol/L in assay [9]. Also, the EC50 in assay [1] worked out at 0.51 µg/mL (≈ 1.94 µM); in [2], 3.51 µg/mL (≈ 13.4 µM); in [3] it was 1.91 µg/mL (≈ 7.28 µM); in [4], 4.47 µg/mL (≈ 17 µM); in assay [5], 2.77 µg/mL (≈ 10.6 µM); in assay [6] it was 3.13 µg/mL (≈ 11.9 µM). In addition, the values for the EC50 in assay [7], in assay [8] and in [9] were 2.11 µg/mL (≈ 8.04 µM), 3.77 µg/mL (≈ 14.4 µM) and 2.57 µg/mL (≈ 9.8 µM), respectively.

(Values after ChEMBL document CHEMBL1142556, “cis-parthenolid-9-one from Anvillea garcinii” (2000).)
